Experimental findings from ChEMBL document CHEMBL1150350, “Evaluation of the amino acid binding site of Mycobacterium tuberculosis glutamine synthetase for drug discovery” (Bioorg Med Chem, 2008) are described below.

The source made the active and inactive calls. The rule behind the calls is not given here.

The inhibition is the percentage by which the read-out fell short of the control. A lower inhibition goes with a response near the control. As a reminder, the Ki is a dissociation constant, usually derived from enzyme kinetics or from competition with a known ligand. The IC50 is the midpoint of a concentration-inhibition curve. A high value points to weaker potency in that assay.

In experiment [1] the test system is Mycobacterium tuberculosis. The experiment in a line: Activation of Mycobacterium tuberculosis glutamine synthetase at 1 mM in water. The method, boiled down:
(§1)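 Unadenylylated MtGS from an E. coli expression strain, 7 nM subunit, in 50 mM HEPES-HCl pH 7.5 with 25 mM MgCl2, 1 mM ATP and 30 mM NH4Cl. Compound (water stock) was preincubated 20 min at RT, then 10 mM L-glutamate was added and the reaction run 60 min at RT. Released Pi was read at A635 minus a no-GS/no-ATP background. Triplicate; % of uninhibited; t-test, p<0.1.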

The species entered for experiment [2] is Ovis aries. The experiment is described as follows: Inhibition of sheep brain glutamine synthetase at 25 mM.
The test system of experiment [3] is Mycobacterium tuberculosis. The experiment is described as follows: Inhibition of Mycobacterium tuberculosis glutamine synthetase at 1 mM in DMSO. Summed up: (§2)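 Compound from a DMSO stock (2% v/v DMSO final) was preincubated 20 min at RT with unadenylylated MtGS (7 nM subunit) in 50 mM HEPES-HCl pH 7.5, 25 mM MgCl2, 1 mM ATP and 30 mM NH4Cl. Started with 10 mM L-glutamate, 60 min at RT. Phosphate read at 635 nm, corrected by a compound-background plate lacking GS and ATP. Triplicate, % vs uninhibited enzyme.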

Experiment [4] has as its target T1, Glutamine synthetase (Salmonella typhimurium (strain LT2 / SGSC1412 / ATCC 700720), UniProt P0A1P6).
T1 sequence (P0A1P6 whole entry): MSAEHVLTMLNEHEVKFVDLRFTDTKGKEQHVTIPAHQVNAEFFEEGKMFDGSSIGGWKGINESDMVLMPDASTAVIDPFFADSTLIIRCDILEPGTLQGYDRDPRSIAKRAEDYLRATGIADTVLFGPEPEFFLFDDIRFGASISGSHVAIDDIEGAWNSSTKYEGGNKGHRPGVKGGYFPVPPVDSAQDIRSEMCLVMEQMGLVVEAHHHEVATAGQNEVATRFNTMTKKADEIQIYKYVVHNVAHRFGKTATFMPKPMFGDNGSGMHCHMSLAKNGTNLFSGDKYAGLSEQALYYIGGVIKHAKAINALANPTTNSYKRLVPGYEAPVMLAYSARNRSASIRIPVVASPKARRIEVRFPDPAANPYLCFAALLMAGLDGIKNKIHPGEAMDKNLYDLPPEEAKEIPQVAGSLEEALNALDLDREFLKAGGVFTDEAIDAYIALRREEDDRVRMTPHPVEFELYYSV
The experiment is described as follows: Inhibition of Salmonella Typhimurium glutamine synthetase by transferase assay. Set-up: species or system Salmonella enterica subsp. enterica serovar Typhimurium.

The nature of experiment [5]: Inhibition of Mycobacterium tuberculosis glutamine synthetase by transferase assay.
For experiment [6], the species on record is Ovis aries. The experiment is described as follows: Inhibition of sheep brain glutamine synthetase at 0.5 mM by transferase assay.
Experiment [7] deals with T2, Glutamine synthetase (Glycine max) (UniProt Q43760).
T2 sequence (whole entry): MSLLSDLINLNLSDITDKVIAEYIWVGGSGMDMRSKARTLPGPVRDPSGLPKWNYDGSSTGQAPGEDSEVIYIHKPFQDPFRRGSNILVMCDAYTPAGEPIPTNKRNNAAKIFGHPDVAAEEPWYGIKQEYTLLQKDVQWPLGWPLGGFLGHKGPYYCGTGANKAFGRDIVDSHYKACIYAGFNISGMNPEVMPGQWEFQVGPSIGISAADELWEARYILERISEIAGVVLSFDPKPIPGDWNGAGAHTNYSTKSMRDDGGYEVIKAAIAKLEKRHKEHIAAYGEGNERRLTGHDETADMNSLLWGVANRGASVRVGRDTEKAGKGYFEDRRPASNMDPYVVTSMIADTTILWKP
The experiment is described as follows: Inhibition of soybean glutamine synthetase at 0.5 mM by transferase assay.

Experiment [8] has as its system Mycobacterium tuberculosis. Conditions: at 1 mM.
The test system of experiment [9] is Mycobacterium tuberculosis. The experiment is described as follows: Activation of Mycobacterium tuberculosis glutamine synthetase at 0.50 mM in water. The method, boiled down:
as §1

In experiment [10] the test system is Mycobacterium tuberculosis. The experiment in a line: Inhibition of Mycobacterium tuberculosis glutamine synthetase at 0.93 mM in water. The method, boiled down: as §1
Experiment [11] concerns Mycobacterium tuberculosis. The experiment is described as follows: Inhibition of Mycobacterium tuberculosis glutamine synthetase at 0.75 mM in DMSO. Summed up: as §2
Experiment [12] is described as follows: Inhibition of Escherichia coli glutamine synthetase by transferase assay.
A further experiment deals with Escherichia coli. The experiment in a line: Inhibition of Escherichia coli glutamine synthetase at 1.1 mM.
Experiment [13] in a line: Inhibition of sheep brain glutamine synthetase by transferase assay. Set-up: species or system Ovis aries.
Experiment [14] deals with T3, Glutamine synthetase (Glycine max, UniProt Q43760).
T3 sequence (Q43760 whole entry): T2 sequence (whole entry)
The experiment is described as follows: Inhibition of soybean glutamine synthetase by transferase assay.

The test system of experiment [15] is Mycobacterium tuberculosis. The experiment in a line: Inhibition of Mycobacterium tuberculosis glutamine synthetase at 0.90 mM in water. Summed up: as §1
In experiment [16] the test system is Mycobacterium tuberculosis. The experiment is described as follows: Inhibition of Mycobacterium tuberculosis glutamine synthetase at 0.20 mM in water. Summed up: as §1
Experiment [17] relates to Mycobacterium tuberculosis. The experiment is described as follows: Inhibition of Mycobacterium tuberculosis glutamine synthetase at 0.50 mM in water. Summed up: as §1

In the case of `O=C(O)CNc1cccc(C(=O)O)c1`, the result in experiment [1] was Active.

Consider `O=C(O)c1cccc(N[C@H](CO)C(=O)O)c1`, for which the outcome in [1] was Active.

As for `O=C(O)c1cccc(N[C@@H](CO)C(=O)O)c1`, in [1], the outcome was Active.

Turning to `C[S+]([O-])CC[C@H](N)C(=O)O` (some centres undefined), the inhibition in the experiment listed under Ovis aries [2] was 11%.

With `NC[C@H](O)CC[C@H](N)C(=O)O`, the inhibition in [3] amounted to 56%; in the experiment filed under Ovis aries [6], 22%; in experiment [7], 21%; in experiment [8], 58%. This compound also showed a Ki on Glutamine synthetase [4] of 40 µM. For the same compound, the midpoint of inhibition in experiment [5], the IC50, lay at 610 µM.

In experiment [3], `NS(=O)(=O)c1ccc2[nH]c(=O)[nH]c2c1` showed an inhibition of 24%.

For the compound `CCOP(=O)(OCC)c1cccc(N[C@@H](CO)C(=O)O)c1`, the outcome in [1] was Active.

`CSc1cccc(N[C@@H](CO)C(=O)O)c1`: in [9], the outcome was Active.

Regarding `O=C(O)CNc1ccc(O)c(S(=O)(=O)O)c1`, in experiment [8], the inhibition was 48%.

`CP(=O)(O)CCC(N)C(=O)O` (racemic) [GLUFOSINATE] had an IC50 in experiment [5] of 1.9 µM.

In the case of `C[S+]([O-])c1cccc(N[C@@H](CO)C(=O)O)c1` (some centres undefined), in experiment [8], the inhibition is 13%.

Take `CS(=O)(=O)CC[C@H](N)C(=O)O`: the values for the inhibition (in the experiment filed under Ovis aries [2]; in experiment [8]) were 67% and 33%, respectively.

In experiment [8], `C[S+]([O-])c1cccc(NCC(=O)O)c1` (centres undefined) showed an inhibition of 30%.

As to `NC(Cc1ccc(CP(=O)(O)O)cc1)C(=O)O` (centres undefined), the outcome in experiment [10] was inactive.

For `N[C@@H](CCCP(=O)(O)O)C(=O)O`, the outcome in experiment [11] was inactive.

On to `CCOP(=O)(OCC)c1cccc(N[C@H](CO)C(=O)O)c1`, for which, in [1], the outcome was Active.

For the compound `NS(=O)(=O)c1cccc(N[C@@H](CO)C(=O)O)c1`, the result in experiment [1] was Active.

In the case of `NS(=O)(=O)c1cccc(N[C@H](CO)C(=O)O)c1`, the inhibition in [8] amounted to 33%.

For the compound `N[C@@H](CCP(=O)(O)O)C(=O)O`, the inhibition constant Ki in [12] was found to be 54 µM. This compound also returned an inhibition with Escherichia coli of 61%.

The compound `CCOP(=O)(OCC)c1cccc(NCC(=O)O)c1` had an inhibition in experiment [3] of 42%.

Regarding `N[C@@H](CCNO)C(=O)O`, the inhibitory constant (Ki) is 7 µM in [13] and 21 µM on Glutamine synthetase [14]. Besides, the inhibition in experiment [8] worked out at 26%.

With `CSc1cccc(NCC(=O)O)c1`, in experiment [15], the outcome was inactive.

In the case of `O=C(O)c1cccc(NC(=O)c2nc[nH]n2)c1`, the inhibition in experiment [3] turned out to be 26%.

As for `NC(Cc1ccccc1CP(=O)(O)O)C(=O)O` (centres undefined), in experiment [16], the outcome was inactive.

`CSc1cccc(N[C@H](CO)C(=O)O)c1`: the outcome in experiment [17] was inactive.
